Data on one compound can be found in ChEMBL document CHEMBL4819011, “Structure-based discovery of 1H-indole-2-carboxamide derivatives as potent ASK1 inhibitors for potential treatment of ulcerative colitis” (Eur J Med Chem, 2021).

Calls of active or inactive are those of the source. The calls are words filed in the database; no cut-off is given here.

A short description of data set [1]: Volume of distribution at steady state in Sprague-Dawley rat at 1 mg/kg, iv measured for 24 hrs by LC-MS/MS analysis. Type of data set: ADME, organism-based. Particulars: in vivo, read-out: Vdss. In short, it runs like this:
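Male SD rats, fasted 24 h, n = 3. Single iv dose of 1 mg/kg given as a solution in 10% DMAC + 10% (30% Solutol HS 15 in water) + 80% saline. Venous blood (about 150 µL) collected into heparin tubes at 0.083, 0.25, 0.5, 1, 2, 4, 8 and 24 h. Plasma protein-precipitated with ACN containing dexamethasone IS, analysed by LC-MS/MS. Parameters calculated in DAS 2.1.1; mean ± SD.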

The test system of data set [2] is Mus musculus. Briefly: Anti-ulcerative colitis activity against DSS-induced ulcerative colitis ICR mouse model assessed as colon shortening at 25 mg/kg, po qd measured after 7 days (reference value: 26.7%). Particulars: time 7 day. Type of data set: functional. In short, it runs like this: (§1)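 Male ICR mice (18–22 g, 6–8 weeks) given 3% DSS (w/v) in drinking water for 7 days, water changed every two days. Dosed 25 mg/kg po once daily in CMC-Na aqueous vehicle during DSS exposure; vehicle-treated water and DSS groups served as controls, n = 6 per group. Body weight, stool consistency and rectal bleeding recorded daily. DAI is the mean of the weight-loss (0–4), stool (0–2) and blood (0–2) scores. Colon length measured at sacrifice. Mean ± SEM.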

Data set [3] has as its system Mus musculus. Description: Anti-ulcerative colitis activity against DSS-induced ulcerative colitis ICR mouse model assessed as decrease of colonic tissue damage at 25 mg/kg, po qd measured after 7 days by H and E staining method. The format is functional, organism-based. The settings on record: time 7.0 day. The method in brief:
(§2)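 ICR mice given 3% DSS in drinking water for 7 days with 25 mg/kg po qd in CMC-Na vehicle. At sacrifice, colons fixed in 4% formaldehyde, paraffin-embedded, sectioned at 4 µm and stained with hematoxylin and eosin. Histopathology examined by light microscopy.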

Data set [4] concerns Mus musculus. Briefly: Anti-ulcerative colitis activity against DSS-induced ulcerative colitis ICR mouse model assessed as decrease of infiltration of inflammatory cells in colon at 25 mg/kg, po qd measured after 7 days by H and E staining method. Type of data set: functional, organism-based. Particulars: time 7.0 day. The method in brief: as §2
The target in data set [5] is T1, Mitogen-activated protein kinase kinase kinase 5 (Mus musculus) (UniProt O35099).
T1 sequence (whole entry): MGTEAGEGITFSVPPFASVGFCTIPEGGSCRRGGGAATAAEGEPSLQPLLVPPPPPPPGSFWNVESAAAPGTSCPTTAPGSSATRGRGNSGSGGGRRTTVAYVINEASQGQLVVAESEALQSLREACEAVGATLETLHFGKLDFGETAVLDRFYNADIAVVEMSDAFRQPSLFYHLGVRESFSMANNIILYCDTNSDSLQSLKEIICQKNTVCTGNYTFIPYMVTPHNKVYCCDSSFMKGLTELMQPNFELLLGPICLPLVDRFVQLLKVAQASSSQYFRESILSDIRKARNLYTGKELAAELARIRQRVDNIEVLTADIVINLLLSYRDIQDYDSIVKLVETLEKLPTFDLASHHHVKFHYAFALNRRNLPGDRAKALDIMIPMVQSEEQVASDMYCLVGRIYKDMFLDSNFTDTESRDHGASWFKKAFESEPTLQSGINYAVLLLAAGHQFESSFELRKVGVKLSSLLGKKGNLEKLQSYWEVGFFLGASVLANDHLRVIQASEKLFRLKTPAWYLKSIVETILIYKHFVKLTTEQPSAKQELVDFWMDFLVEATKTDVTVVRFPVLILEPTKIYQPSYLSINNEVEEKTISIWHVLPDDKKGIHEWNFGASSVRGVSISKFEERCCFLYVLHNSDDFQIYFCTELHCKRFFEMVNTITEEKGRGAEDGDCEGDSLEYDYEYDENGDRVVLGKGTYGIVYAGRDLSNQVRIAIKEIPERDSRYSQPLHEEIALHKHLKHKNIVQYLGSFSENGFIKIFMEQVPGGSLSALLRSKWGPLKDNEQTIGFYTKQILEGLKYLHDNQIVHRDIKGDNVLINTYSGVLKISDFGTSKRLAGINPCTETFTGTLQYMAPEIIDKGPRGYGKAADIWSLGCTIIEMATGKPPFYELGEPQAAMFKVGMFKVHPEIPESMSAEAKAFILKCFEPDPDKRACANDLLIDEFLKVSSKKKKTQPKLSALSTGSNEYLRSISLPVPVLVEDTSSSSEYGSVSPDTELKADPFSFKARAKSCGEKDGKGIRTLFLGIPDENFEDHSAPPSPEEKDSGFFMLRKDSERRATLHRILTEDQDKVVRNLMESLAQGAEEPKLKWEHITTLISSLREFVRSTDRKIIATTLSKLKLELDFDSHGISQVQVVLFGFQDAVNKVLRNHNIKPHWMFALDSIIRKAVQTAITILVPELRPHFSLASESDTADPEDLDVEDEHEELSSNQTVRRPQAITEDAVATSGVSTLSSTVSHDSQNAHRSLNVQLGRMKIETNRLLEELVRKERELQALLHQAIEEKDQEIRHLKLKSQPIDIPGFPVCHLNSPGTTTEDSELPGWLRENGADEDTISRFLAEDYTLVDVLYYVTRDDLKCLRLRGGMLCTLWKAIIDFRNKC
Description: In vivo inhibition of ASK1 in DSS-induced ulcerative colitis ICR mouse model assessed as downregulation of phosphorylation of ASK1 in colon at 25 mg/kg, po qd measured after 7 days by western blot assay. The format is functional, organism-based. Particulars: time 7.0 day. The method in brief: (§3)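 Colons from ICR mice given 7 days of DSS plus 25 mg/kg po qd. Tissue homogenised in ice-cold RIPA buffer and protein quantified by BCA. Proteins separated by SDS-PAGE, transferred to PVDF and blocked in 5% BSA. Probed overnight at 4 °C for total and phospho ASK1, MKK3/6, MKK4/7, p38 and JNK, with GAPDH as loading control. Detected with HRP anti-rabbit secondary and ECL. Phosphorylated protein normalised to its unphosphorylated form.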
(In western blotting, separated proteins are transferred to a membrane and probed.)

For data set [6], the target named is T1, Mitogen-activated protein kinase kinase kinase 5 (Mus musculus). Briefly: In vivo inhibition of ASK1 in DSS-induced ulcerative colitis ICR mouse model assessed as downregulation of phosphorylation of MKK3/6 in colon at 25 mg/kg, po qd measured after 7 days by western blot assay. Type of data set: functional, organism-based. Particulars: time 7.0 day. The method in brief: as §3

The target is the same in data set [7]. Description: In vivo inhibition of ASK1 in DSS-induced ulcerative colitis ICR mouse model assessed as downregulation of phosphorylation of MKK4/7 in colon at 25 mg/kg, po qd measured after 7 days by western blot assay. Particulars: time 7.0 day. The format is functional, organism-based. The method in brief: as §3
The subject of data set [8] is Mus musculus. Briefly: Anti-inflammatory activity against DSS-induced ulcerative colitis ICR mouse model assessed as decrease of IL-1 beta level in colon at 25 mg/kg, po qd measured after 7 days by ELISA. Type of data set: functional, organism-based. Particulars: time 7.0 day. In short, it runs like this: (§4)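 Colon tissue collected from ICR mice after 7 days of 3% DSS drinking water plus 25 mg/kg po qd dosing. Tissue homogenised and centrifuged; IL-1β, IL-6 and TNF-α in the supernatant measured with mouse ELISA kits.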
For orientation: In an ELISA, binding on a coated surface is turned into a signal by an enzyme label.

For data set [9], the system named is Mus musculus. Briefly: Anti-inflammatory activity against DSS-induced ulcerative colitis ICR mouse model assessed as decrease of IL-6 level in colon at 25 mg/kg, po qd measured after 7 days by ELISA. The format is functional, organism-based. Particulars: time 7.0 day. The method in brief:
as §4

In data set [10] the test system is Mus musculus. Briefly: Anti-inflammatory activity against DSS-induced ulcerative colitis ICR mouse model assessed as decrease of TNF-alpha level in colon at 25 mg/kg, po qd measured after 7 days by ELISA. The format is functional, organism-based. The settings on record: time 7.0 day. In short, it runs like this: as §4
Data set [11] concerns Mus musculus. Description: Anti-ulcerative colitis activity against DSS-induced ulcerative colitis ICR mouse model assessed as recovery of body weight loss at 25 mg/kg, po qd measured after 7 days. Type of data set: functional, organism-based. The settings on record: time 7.0 day. In short, it runs like this:
as §1

In data set [12] the test system is Mus musculus. Briefly: Anti-ulcerative colitis activity against DSS-induced ulcerative colitis ICR mouse model assessed as disease activity index score at 25 mg/kg, po qd measured after 7 days (reference value: 2.83 units). The format is functional. Particulars: time 7 day. The method in brief:
as §1

The target in data set [13] is T1, Mitogen-activated protein kinase kinase kinase 5 (Mus musculus). Briefly: In vivo inhibition of ASK1 in DSS-induced ulcerative colitis ICR mouse model assessed as downregulation of phosphorylation of p38 in colon at 25 mg/kg, po qd measured after 7 days by western blot assay. Particulars: time 7.0 day. The format is functional, organism-based. The method in brief: as §3

For data set [14] the target is unchanged. Description: In vivo inhibition of ASK1 in DSS-induced ulcerative colitis ICR mouse model assessed as downregulation of phosphorylation of JNK in colon at 25 mg/kg, po qd measured after 7 days by western blot assay. Type of data set: functional, organism-based. Particulars: time 7.0 day. The method in brief: as §3
A short description of data set [15]: Oral bioavailability in Sprague-Dawley rat at 5 mg/kg measured for 24 hrs by LC-MS/MS analysis. Type of data set: ADME, organism-based. The settings on record: in vivo.

As for `Cc1cc(F)c(C(=O)Nc2cccc(-c3nncn3C(C)C)n2)cc1-n1cnc(C2CC2)c1` [SELONSERTIB], the Vd in [1] turned out to be 0.55 L/kg. The Activity with Mus musculus [2] is listed as 23.4%. For the same compound, the outcome in the data set with Mus musculus [3], in the data set on Mus musculus [4], in the data set on Mus musculus [8], in the data set with Mus musculus [9] and with Mus musculus [10] was Active. Also, the inhibition result in [5], in data set [6], in data set [7], in data set [13] and in [14] was “Active” each time. Moreover, the result in the data set on Mus musculus [11] was inactive. In the data set on Mus musculus [12], the DAI score decrease is 0.83. In data set [15], this compound came in with a bioavailability of 75%.

Usually bioavailability stands for the share of a dose that reaches the circulation, judged against a reference dose that is usually intravenous. Higher therefore signals good availability.
